# Laboratory results taken from ChEMBL document CHEMBL3108738, “The chemical and biological potential of C ring modified triterpenoids” (Eur J Med Chem, 2014).
# The source made the active and inactive calls. No cut-off for these calls is given here.
# Experiments:
# [1] = system: NIH3T3; experiment: Cytotoxicity against mouse NIH/3T3 cells after 96 hrs by SRB assay; format: ADME, cell-based; details: NIH3T3, 96 h
# [2] = system: A549; experiment: Cytotoxicity against human A549 cells after 96 hrs by SRB assay; format: functional, cell-based; details: A549, 96 h
# [3] = system: HT-29; experiment: Cytotoxicity against human HT-29 cells after 96 hrs by SRB assay; format: functional, cell-based; details: HT-29, 96 h
# [4] = system: A2780; experiment: Cytotoxicity against human A2780 cells after 96 hrs by SRB assay; format: functional, cell-based; details: A2780, 96 h
# [5] = system: 8505C; experiment: cells; format: functional, cell-based; details: Homo sapiens, 96 h
# [6] = system: MCF7; experiment: Cytotoxicity against human MCF7 cells after 96 hrs by SRB assay; format: functional, cell-based; details: MCF7, 96 h
# [7] = Cytotoxicity against human 518A2 cells after 96 hrs by SRB assay; format: functional, cell-based; details: 518A2, 96 h
# [8] = system: A2780; experiment: Induction of apoptosis in human A2780 cells assessed as necrotic cells at 30 uM after 24 hrs by annexin V/propidium iodide staining-based FACS analysis (reference value: 6.37%); format: functional
# [9] = system: A2780; experiment: Induction of apoptosis in human A2780 cells assessed as vital cells at 30 uM after 24 hrs by annexin V/propidium iodide staining-based FACS analysis (reference value: 82.15%); format: functional
# [10] = system: A2780; experiment: Induction of apoptosis in human A2780 cells assessed as secondary necrotic cells at 30 uM after 24 hrs by annexin V/propidium iodide staining-based FACS analysis (reference value: 9.71%); format: functional
# [11] = system: A2780; experiment: Induction of apoptosis in human A2780 cells assessed as necrotic cells at 30 uM after 24 hrs by annexin V/propidium iodide staining-based FACS analysis (reference value: 1.78%); format: functional
# [12] = system: A2780; experiment: Cell cycle arrest in human A2780 cells at 30 uM by propidium iodide staining-based FACS analysis; format: functional
# [13] = system: A2780; experiment: Cell cycle arrest in human A2780 cells assessed as accumulation at S phase at 30 uM by propidium iodide staining-based FACS analysis (reference value: 32.439 %); format: functional
# [14] = system: A2780; experiment: Cell cycle arrest in human A2780 cells assessed as accumulation at G2 phase at 30 uM by propidium iodide staining-based FACS analysis (reference value: 15.721 %); format: functional
# [15] = system: A2780; experiment: Cell cycle arrest in human A2780 cells assessed as accumulation at G1 phase at 30 uM by propidium iodide staining-based FACS analysis (reference value: 51.839 %); format: functional
# [16] = system: A2780; experiment: Induction of apoptosis in human A2780 cells at 30 uM after 24 hrs by annexin V/propidium iodide staining-based FACS analysis; format: functional
# [17] = system: A2780; experiment: Induction of apoptosis in human A2780 cells assessed as DNA ladder formation at 30 uM after 24 hrs by electrophoresis; format: functional, cell-based
# Procedure, shortened: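 A2780 cells were exposed to 30 µM compound for 24 h. Floating (dead) cells were collected and washed with PBS, and DNA fragmentation was examined by gel laddering alongside an untreated control.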
IC50 [5],SMILES,IC50 [1],IC50 [2],IC50 [3],IC50 [4],IC50 [6],IC50 [7],Activity [8],Activity [9],Activity [10],Activity [11],Activity [12],Activity [13],Activity [14],Activity [15],Activity [16],Activity [17]
72.1 µM,CC1(C)CC[C@@]23CC[C@]4(C)[C@@](OC2=O)([C@@H]3C1)[C@@H](I)C[C@@H]1[C@@]2(C)C[C@@H](O)[C@H](O)C(C)(C)[C@@H]2CC[C@]14C,80.2 µM,34.4 µM,> 90 µM,31.5 µM,,,,,,,,,,,,
29.1 µM,CC1(C)CC[C@]2(C(=O)OCc3ccccc3)CC[C@]3(C)C(=CC[C@@H]4[C@@]5(C)CC[C@H](O)C(C)(C)[C@@H]5CC[C@]43C)[C@@H]2C1,22.4 µM,28 µM,28.7 µM,23 µM,15.8 µM,28 µM,,,,,,,,,,
20.5 µM,COC(=O)[C@]12CCC(C)(C)C[C@H]1C1=CC[C@@H]3[C@@]4(C)CC[C@H](OC(C)=O)C(C)(C)[C@@H]4CC[C@@]3(C)[C@]1(C)CC2,34.3 µM,26.1 µM,26.7 µM,8.6 µM,16.7 µM,34.1 µM,15.68%,72.47%,9.43%,2.41%,inactive,28.805%,15.901%,55.294%,,
13 µM,COC(=O)[C@]12CCC(C)(C)C[C@H]1C1=CC(=O)[C@@H]3[C@@]4(C)CC[C@H](O)C(C)(C)[C@@H]4CC[C@@]3(C)[C@]1(C)CC2,24.8 µM,15.1 µM,18.5 µM,6.6 µM,21.3 µM,15.6 µM,34.13%,33.08%,29.68%,3.11%,,,,,>50%,Active
20.6 µM,COC(=O)[C@]12CC[C@@H](C)[C@H](C)[C@H]1C1=CC[C@@H]3[C@@]4(C)CC[C@H](O)C(C)(C)[C@@H]4CC[C@@]3(C)[C@]1(C)CC2 [METHYL URSOLATE],,20.2 µM,25.4 µM,15.3 µM,22.2 µM,17.7 µM,,,,,,,,,,
> 90 µM,CC(=O)O[C@H]1CC[C@]2(C)[C@H]3C[C@H](O)[C@]45OC(=O)[C@@]6(CCC(C)(C)C[C@H]64)CC[C@@]5(C)[C@]3(C)CC[C@H]2C1(C)C,85.7 µM,> 90 µM,> 90 µM,63.2 µM,> 90 µM,> 90 µM,11.84%,74.74%,11.89%,1.54%,inactive,32.261%,15.86%,51.879%,,
,CN[C@@H]1C[C@H]2O[C@@](C)([C@@H]1OC)n1c3ccccc3c3c4c(c5c6ccccc6n2c5c31)C(=O)NC4 [STAUROSPORINE],,,,,0.4 µM,,,,,,,,,,,
36.5 µM,CC1(C)CC[C@@]23CC[C@]4(C)[C@@](OC2=O)([C@@H]3C1)[C@@H](Br)C[C@@H]1[C@@]2(C)C[C@@H](O)[C@H](O)C(C)(C)[C@@H]2CC[C@]14C,43.1 µM,29.1 µM,> 90 µM,25.9 µM,,,,,,,,,,,,
10.3 µM,COC(=O)[C@]12CCC(C)(C)C[C@H]1[C@H]1C(=O)C[C@@H]3[C@@]4(C)C[C@@H](OC(C)=O)[C@H](OC(C)=O)C(C)(C)[C@@H]4CC[C@@]3(C)[C@]1(C)CC2,31.7 µM,14.1 µM,17.6 µM,11.6 µM,23.8 µM,9.6 µM,,,,,,,,,,
13.3 µM,COC(=O)[C@]12CCC(C)(C)C[C@H]1C1=CC[C@@H]3[C@@]4(C)C[C@@H](OC(C)=O)[C@H](OC(C)=O)C(C)(C)[C@@H]4CC[C@@]3(C)[C@]1(C)CC2,30.5 µM,7.8 µM,26.3 µM,6.8 µM,> 30 µM,8.6 µM,,,,,,,,,,
16.2 µM,COC(=O)[C@]12CCC(C)(C)C[C@H]1C1=CC(=O)[C@@H]3[C@@]4(C)CC[C@H](OC(C)=O)C(C)(C)[C@@H]4CC[C@@]3(C)[C@]1(C)CC2,33.6 µM,66.1 µM,29.4 µM,40 µM,,24.1 µM,13.28%,72.75%,12.57%,1.4%,,25.334%,17.835%,56.831%,,
,CC1(C)CC[C@]2(C(=O)O)CC[C@]3(C)C(=CC[C@@H]4[C@@]5(C)C[C@@H](O)[C@H](O)C(C)(C)[C@@H]5CC[C@]43C)[C@@H]2C1 [MASLINIC ACID],21.4 µM,,,,16.6 µM,,,,,,,,,,,
,COC(=O)[C@]12CCC(C)(C)C[C@H]1C1=CC[C@@H]3[C@@]4(C)C[C@@H](O)[C@H](O)C(C)(C)[C@@H]4CC[C@@]3(C)[C@]1(C)CC2 [MASLINIC ACID METHYL ESTER],,,,17.8 µM,,,,,,,,,,,,
> 90 µM,CC1(C)CC[C@@]23CC[C@]4(C)[C@@](OC2=O)([C@@H]3C1)[C@@H](O)C[C@@H]1[C@@]2(C)C[C@@H](O)[C@H](O)C(C)(C)[C@@H]2CC[C@]14C,22.1 µM,> 90 µM,92.8 µM,39.9 µM,> 90 µM,78.4 µM,,,,,,,,,,
23.3 µM,COC(=O)[C@]12CCC(C)(C)C[C@H]1C1=C(O)C(=O)[C@@H]3[C@@]4(C)CC[C@H](O)C(C)(C)[C@@H]4CC[C@@]3(C)[C@]1(C)CC2,25.8 µM,25.6 µM,15.3 µM,17.5 µM,25.8 µM,21.2 µM,48.08%,25.72%,19.74%,6.65%,,21.594%,18.968%,59.438%,>50%,
,CC1(C)CC[C@]2(C(=O)OCc3ccccc3)CC[C@]3(C)[C@H](C(=O)C[C@@H]4[C@@]5(C)CC[C@H](O)C(C)(C)[C@@H]5CC[C@]43C)[C@@H]2C1,,,,,,,13.82%,74.47%,11.08%,0.62%,,,,,,
18 µM,CC1(C)CC[C@@]23CC[C@]4(C)[C@@](OC2=O)([C@@H]3C1)[C@@H](Cl)C[C@@H]1[C@@]2(C)C[C@@H](O)[C@H](O)C(C)(C)[C@@H]2CC[C@]14C,> 90 µM,33.1 µM,510 µM,34.2 µM,,,,,,,,,,,,
> 60 µM,CC1(C)CC[C@]2(C(=O)O)CC[C@]3(C)C(=CC[C@@H]4[C@@]5(C)CC[C@H](O)C(C)(C)[C@@H]5CC[C@]43C)[C@@H]2C1 [OLEANOLIC_ACID],76.4 µM,72.3 µM,38.8 µM,14 µM,> 60 µM,> 60 µM,,,,,,,,,,
